According to ChEMBL document CHEMBL4311980, “Discovery of 2-isoxazol-3-yl-acetamide analogues as heat shock protein 90 (HSP90) inhibitors with significant anti-HIV activity” (Eur J Med Chem, 2019):
Activity calls are given as the source filed them. The rule behind the calls is not given here.

Legend:
[1] = target: Protease (Human immunodeficiency virus 1) (UniProt Q9YQ12); assay: Inhibition of HIV-1 protease at 1 uM using synthetic peptide as substrate after 15 mins by fluorimetric based assay
Method in brief: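 Cell-free fluorometric protease kit. HIV-1 protease was diluted in reaction buffer and loaded at 10 nmol/well with or without compound. Indinavir served as positive control, with untreated and DMSO controls. Fluorescence (Ex/Em 330/450 nm) was read 15 min after addition. n = 3.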

[2] = system: Human immunodeficiency virus 1; assay: Antiviral activity against HIV-1 NL4-3 infected in human PBMC assessed as suppression of viral replication by measuring reduction in p24 level measured at 72 hrs post-infection by ELISA; type: functional, organism-based; conditions: Human immunodeficiency virus 1, 72 h
Method in brief: (§1)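 Cells were incubated with 0.5 MOI virus in the presence of polybrene at 37 °C for 4 h with intermittent mixing, then washed and plated in complete RPMI-1640. Compound added at different concentrations, with untreated and DMSO controls. PBMC were PHA-activated. Supernatant p24 measured by capture ELISA (A450) at 72 h. % inhibition calculated relative to untreated cells.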

[3] = system: Human immunodeficiency virus 1; assay: Antiviral activity against 0.01 to 0 1 MOI HIV-1 NL4-3 infected in human CEM-GFP cells assessed as suppression of viral replication by measuring reduction in p24 level at 1 uM measured at 72 hrs post-infection by ELISA; type: functional, organism-based
Method in brief: (§2)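 Cells infected with HIV-1 NL4-3 at MOI 0.01, 0.1 or 1 in the presence of polybrene at 37 °C for 4 h. Cells then washed in serum-free RPMI-1640 and plated in complete RPMI-1640 with compound at its highest non-cytotoxic concentration. Untreated and DMSO controls. Supernatant p24 measured by antigen-capture ELISA (A450) at 72 h post-infection. % inhibition = (untreated − treated p24)/untreated p24 × 100.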

[4] = system: Human immunodeficiency virus 1; assay: Antiviral activity against R5X4 tropic HIV-1 subtype-B 89.6 infected in human CEM-GFP cells assessed as suppression of viral replication by measuring reduction in p24 level measured at 72 hrs post-infection by ELISA; type: functional, organism-based; conditions: M:B_89.6; method in brief: as §1
[5] = Therapeutic index, ratio of CC50 for human Jurkat J6 cells to IC50 for antiviral activity against HIV-1 NL4-3 infected in human Jurkat J6 cells; type: toxicity, cell-based; conditions: read-out: Ratio CC50/IC50
Method in brief: (§3)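 IC50 was determined from p24 ELISA 72 h after 0.5 MOI HIV-1 NL4-3 infection with compound at different concentrations. Therapeutic index = CC50/IC50.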

[6] = system: Human immunodeficiency virus 1; assay: Antiviral activity against HIV-1 NL4-3 infected in human CEM-GFP cells assessed as suppression of viral replication by measuring reduction in p24 level measured at 72 hrs post-infection by ELISA; type: functional, organism-based; conditions: Human immunodeficiency virus 1, NL4-3, CEM-GFP; method in brief: as §1
[7] = Cytotoxicity against human PBMC assessed as reduction in cell viability after 48 hrs by MTT assay; type: cell-based
Method in brief: (§4)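 Cells were seeded at 25,000/well in complete medium with compound at different concentrations, with untreated and DMSO controls, and incubated 48 h. MTT (5 mg/mL stock) was added for 4 h at 37 °C in the dark. Formazan was dissolved in isopropanol and A570 read. CC50 and highest non-cytotoxic concentration were derived from this assay.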

[8] = system: HIV-1 M:B; assay: Antiviral activity against R5 tropic HIV-1 subtype-B ADA infected in human PBMC assessed as suppression of viral replication by measuring reduction in p24 level measured at 72 hrs post-infection by ELISA; type: functional; method in brief: as §1
[9] = system: Human immunodeficiency virus 1; assay: Antiviral activity against HIV-1 NL4-3 infected in human Jurkat J6 cells assessed as suppression of viral replication by measuring reduction in p24 level measured at 72 hrs post-infection by ELISA; type: functional, organism-based; conditions: Human immunodeficiency virus 1, Jurkat; method in brief: as §1
[10] = system: Human immunodeficiency virus 1; assay: Antiviral activity against HIV-1 NL4-3 infected in human U937 cells assessed as suppression of viral replication by measuring reduction in p24 level measured at 72 hrs post-infection by ELISA; type: functional, organism-based; conditions: Human immunodeficiency virus 1, U-937, 72 h; method in brief: as §1
[11] = Ratio of therapeutic index for compound to therapeutic index of AUY922
[12] = Therapeutic index, ratio of CC50 for human PBMC to IC50 for antiviral activity against HIV-1 NL4-3 infected in human PBMC; type: toxicity; conditions: read-out: Ratio CC50/IC50; method in brief: as §3
[13] = Ratio of therapeutic index for compound to therapeutic index of AZT
[14] = system: Human immunodeficiency virus 1; assay: Antiviral activity against HIV-1 subtype C isolate indeiC infected in human CEM-GFP cells assessed as suppression of viral replication by measuring reduction in p24 level measured at 72 hrs post-infection by ELISA; type: functional, organism-based; method in brief: as §1
[15] = system: HIV-1 M:B; assay: Antiviral activity against X4 tropic HIV-1 subtype-B 3B infected in human PBMC assessed as suppression of viral replication by measuring reduction in p24 level measured at 72 hrs post-infection by ELISA; type: functional; method in brief: as §1
[16] = Cytotoxicity against human Jurkat J6 cells assessed as reduction in cell viability after 48 hrs by MTT assay; type: cell-based; method in brief: as §4
[17] = Cytotoxicity against human TZM-bl cells assessed as maximum non-cytotoxic concentration after 48 hrs by MTT assay; type: cell-based; conditions: read-out: MNCC; method in brief: as §4
[18] = target: Human immunodeficiency virus type 1 reverse transcriptase (Human immunodeficiency virus 1) (UniProt Q72547); assay: Inhibition of HIV-1 reverse transcriptase RNA-dependent DNA polymerase activity assessed as reduction in biotin-dUTP incorporation at 1 uM using poly(A)/oligo (dT)15 as template/primer by ELISA
Method in brief: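 RNA-dependent DNA polymerase activity of HIV-1 RT was tested with a colorimetric reverse transcriptase kit. Nevirapine served as positive control, with untreated and DMSO vehicle wells. Compound was tested at its highest non-cytotoxic concentration. n = 3.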

[19] = system: Human immunodeficiency virus 1; assay: Antiviral activity against 0.01 to 0 1 MOI HIV-1 NL4-3 infected in human PBMC assessed as suppression of viral replication by measuring reduction in p24 level at 1 uM measured at 72 hrs post-infection by ELISA; type: functional, organism-based; method in brief: as §2
[20] = Therapeutic index, ratio of CC50 for human CEM-GFP cells to IC50 for antiviral activity against HIV-1 NL4-3 infected in human CEM-GFP cells; type: toxicity, cell-based; conditions: read-out: Ratio CC50/IC50; method in brief: as §3
[21] = Therapeutic index, ratio of CC50 for human U937 cells to IC50 for antiviral activity against HIV-1 NL4-3 infected in human U937 cells; type: toxicity, cell-based; conditions: read-out: Ratio CC50/IC50; method in brief: as §3
[22] = system: Human immunodeficiency virus 1; assay: Antiviral activity against HIV-1 subtype C isolate indeiC infected in human PBMC cells assessed as suppression of viral replication by measuring reduction in p24 level measured at 72 hrs post-infection by ELISA; type: functional, organism-based; method in brief: as §1
[23] = system: Human immunodeficiency virus 1; assay: Antiviral activity against R5X4 tropic HIV-1 subtype-B 89.6 infected in human PBMC assessed as suppression of viral replication by measuring reduction in p24 level measured at 72 hrs post-infection by ELISA; type: functional, organism-based; conditions: M:B_89.6; method in brief: as §1
[24] = system: HIV-1 M:B; assay: Antiviral activity against X4 tropic HIV-1 subtype-B 3B infected in human CEM-GFP cells assessed as suppression of viral replication by measuring reduction in p24 level measured at 72 hrs post-infection by ELISA; type: functional, cell-based; method in brief: as §1
[25] = target: Heat shock protein HSP90 (Homo sapiens) (UniProt P07900+P08238); assay: Inhibition of HSP90 (unknown origin) expressed in HEK-293T cells assessed as reduction in Tat-mediated transactivation at 1 uM measured at 48 hrs post-transfection by LTR-driven luciferase reporter gene assay; type: cell-based
Method in brief: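 HEK-293T cells were co-transfected with p-LTR-Luc and Tat using PEI in the presence or absence of compound. At 48 h post-transfection, cells were harvested and luminescence and fluorescence were measured.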

[26] = system: HIV-1 M:B; assay: Antiviral activity against R5 tropic HIV-1 subtype-B ADA infected in human CEM-GFP cells assessed as suppression of viral replication by measuring reduction in p24 level measured at 72 hrs post-infection by ELISA; type: functional, cell-based; method in brief: as §1
[27] = system: Human immunodeficiency virus 1; assay: Antiviral activity against HIV-1 NL4-3 infected in CEM-GFP cells assessed as reduction in HSP90 expression measured at 72 hrs post-infection by immunoblotting analysis; type: functional, organism-based
Method in brief: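 CEM-GFP cells were infected with 0.5 MOI HIV-1 NL4-3 with or without compound, with DMSO as vehicle control. At 72 h post-infection, HSP90 protein was measured by immunoblotting and quantified by densitometry.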

[28] = Cytotoxicity against human CEM-GFP cells assessed as reduction in cell viability after 48 hrs by MTT assay; type: cell-based; method in brief: as §4
[29] = system: Human immunodeficiency virus 1; assay: Antiviral activity against HIV-1 NL4-3 infected in human TZM-bl cells assessed as reduction in viral replication at 1000 nM measured at 48 hrs post-infection by steady-glo reporter gene assay relative to control; type: functional; conditions: Human immunodeficiency virus 1, NL4-3, TZM-bl
Method in brief: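 TZM-bl cells (0.15×10^6/well) were infected with 0.5 MOI HIV-1 NL4-3 12 h after seeding and treated at the highest non-cytotoxic concentration, which was set by MTT assay. At 48 h post-infection, cells were lysed and mixed 1:1 with Steady-Glo substrate, and luminescence was read.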

[30] = Cytotoxicity against human U937 cells assessed as reduction in cell viability after 48 hrs by MTT assay; type: cell-based, U-937; method in brief: as §4

Protease (Human immunodeficiency virus 1), sequence (Q9YQ12 as listed by the source): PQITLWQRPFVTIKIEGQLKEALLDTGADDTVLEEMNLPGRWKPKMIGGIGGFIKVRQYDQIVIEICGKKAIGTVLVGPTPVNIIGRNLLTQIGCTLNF

With `CC(C)NC(=O)Cc1cc(-c2ccccc2)on1` the inhibition [1] was “inactive”, the IC50 [2] was 0.0562 µM and the inhibition [3] was “Active”. For the same compound, the inhibition [4] was “Active”, the selectivity ratio [5] was 1140 and the IC50 [6] was 0.0395 µM. The CC50 at 48 h [7] was 67.9 µM, the inhibition [8] was “Active” and the IC50 [9] was 0.0527 µM. It also gave an IC50 [10] of 0.053 µM, a Ratio [11] of 3.5 and a selectivity ratio [12] of 1210. For the same compound, the Ratio [13] was 1.5, the inhibition [14] was “Active” and the inhibition [15] was “Active”. The CC50 at 48 h [16] was 60.3 µM, the MNTC at 48 h [17] was 1000 nM and the inhibition [18] was “inactive”. For the same compound, the inhibition [19] was “Active”, the selectivity ratio [20] was 1660 and the selectivity ratio [21] was 1070. For the same compound, the inhibition [22] was “Active”, the inhibition [23] was “Active” and the inhibition [24] was “Active”. For the same compound, the inhibition [25] was “Active”, the inhibition [26] was “Active” and the Activity [27] was “Active”. For the same compound, the CC50 at 48 h [28] was 65.6 µM, the inhibition at 1 µM [29] was 85% and the CC50 at 48 h [30] was 56.6 µM.
